Experimental data taken from ChEMBL document CHEMBL2407083, “Design and synthesis of novel 4-(4-oxo-2-arylthiazolidin-3-yl)benzenesulfonamides as selective inhibitors of carbonic anhydrase IX over I and II with potential anticancer activity” (Eur J Med Chem, 2013).
Values after ≈ are worked out from the molar mass of the structure shown. Active and inactive are the calls of the source. The rule behind the calls is not given here.

How the values were obtained:
Carbonic anhydrase 9 = Carbonic anhydrase 9 (Homo sapiens, UniProt Q16790); assay: Inhibition of carbonic anhydrase 9 (unknown origin) preincubated for 15 mins by stopped flow CO2 hydration assay
DU-145 = assay: Cytotoxicity against human DU145 cells after 48 hrs by MTT assay; conditions: DU-145, 48 h
MDA-MB-231 = assay: Cytotoxicity against human MDA-MB-231 cells after 48 hrs by MTT assay; conditions: MDA-MB-231, 48 h
COLO 205 [1] = assay: Cytotoxicity against human COLO205 cells after 48 hrs by MTT assay; conditions: COLO 205, 48 h
Mus musculus [2] = assay: Toxicity in Swiss albino mouse DLA-induced solid tumor model assessed as increase in body weight at 50 mg/kg, po administered on days 3rd, 5th, 7th, 10th, 12th, and 14th of tumor inoculation measured on day 30 (reference value: 13.79%); format: organism-based; design: dose 50 mg/kg, route oral; conditions: in vivo
COLO 205 [3] = assay: Induction of apoptosis in human COLO205 cells assessed as DNA fragmentation at IC50 after 48 hrs using Hoechst 33258 staining by fluorescence microscopic analysis; format: functional, cell-based
Outline: (§1)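 COLO-205 cells plated at 10⁵ cells/ml and grown to 70-80% confluency, then treated for 48 h. Fixed in 4% formaldehyde for 30 min at RT and stained with Hoechst 33258 for 15 min at RT. After three PBS washes, examined by inverted fluorescence microscopy (ex 340-380 nm, em 465 nm) against untreated control cells.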

COLO 205 [4] = assay: Induction of apoptosis in human COLO205 cells assessed as chromatin condensation at IC50 after 48 hrs using acridine orange and ethidium bromide staining by fluorescence microscopic analysis; format: functional, cell-based
Outline: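 COLO-205 cells seeded at 10⁵ cells/ml, grown 24 h, then treated for 48 h. Cells collected by trypsinization, centrifuged at 129 g for 5 min, and washed with PBS. Stained with a 1:1 acridine orange/ethidium bromide mix and examined by fluorescence microscopy against control cells.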

Mus musculus [5] = assay: Antitumor activity in Swiss albino mouse DLA-induced solid tumor model assessed as reduction in tumor volume at 50 mg/kg, po administered on days 3rd, 5th, 7th, 10th, 12th, and 14th of tumor inoculation measured on day 30; format: functional; design: scale not given: the % may be the effect or the level left
Outline: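 Male Swiss albino mice (6-8 weeks, 29 ± 2 g) received DLA cells, 1 × 10⁶/mouse, subcutaneously into the right hind limb. Dosing by mouth in 0.25% CMC suspension. A vernier caliper gave tumor diameter every third day from day 3, and V = 4/3πr₁²×r₂. Percent inhibition is against vehicle control on day 30. Six mice per group.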

COLO 205 [6] = assay: Induction of apoptosis in human COLO205 cells assessed as nuclear condensation at IC50 after 48 hrs using Hoechst 33258 staining by fluorescence microscopic analysis; format: functional, cell-based; outline: as §1

| SMILES | Ki (Carbonic anhydrase 9) | IC50 (DU-145) | IC50 (MDA-MB-231) | IC50 (COLO 205 [1]) | Activity (Mus musculus [2]) | Activity (COLO 205 [3]) | Activity (COLO 205 [4]) | Activity (Mus musculus [5]) | Activity (COLO 205 [6]) |
| --- | --- | --- | --- | --- | --- | --- | --- | --- | --- |
| NS(=O)(=O)c1ccc(N2C(=O)CSC2c2ccccc2Cl)cc1 (stereo not given) | 7.7 nM | 33.3 µg/mL (≈ 90.2 µM) | 13.6 µg/mL (≈ 36.8 µM) | 19.5 µg/mL (≈ 52.9 µM) | – | – | – | – | – |
| NS(=O)(=O)c1ccc(N2C(=O)CSC2c2ccccc2)cc1 (stereo not given) | 21.2 nM | 39.2 µg/mL (≈ 117 µM) | 23.9 µg/mL (≈ 71.4 µM) | 30.6 µg/mL (≈ 91.5 µM) | – | – | – | – | – |
| NS(=O)(=O)c1ccc(N2C(=O)CSC2c2ccc(Cl)cc2)cc1 (stereo not given) | 4.7 nM | 29.3 µg/mL (≈ 79.4 µM) | 7.16 µg/mL (≈ 19.4 µM) | 15.4 µg/mL (≈ 41.7 µM) | – | – | – | – | – |
| NS(=O)(=O)c1ccc(N2C(=O)CSC2c2ccccc2Br)cc1 (stereo not given) | 9.2 nM | 35 µg/mL (≈ 84.7 µM) | 20.6 µg/mL (≈ 49.9 µM) | 27.5 µg/mL (≈ 66.5 µM) | – | – | – | – | – |
| NS(=O)(=O)c1ccc(N2C(=O)CSC2c2cccc(Cl)c2)cc1 (stereo not given) | 2.2 nM | 23.9 µg/mL (≈ 64.9 µM) | 5.81 µg/mL (≈ 15.8 µM) | 5.03 µg/mL (≈ 13.6 µM) | 4.09% | Active | Active | 64.83% | Active |
| NS(=O)(=O)c1ccc(N2C(=O)CSC2c2ccc(Br)cc2)cc1 (stereo not given) | 13.5 nM | 35.1 µg/mL (≈ 84.9 µM) | 17.5 µg/mL (≈ 42.3 µM) | 23.1 µg/mL (≈ 55.8 µM) | – | – | – | – | – |
| NS(=O)(=O)c1ccc(N2C(=O)CSC2c2cccc(Br)c2)cc1 (stereo not given) | 19.4 nM | 30.1 µg/mL (≈ 72.9 µM) | 12.4 µg/mL (≈ 30 µM) | 16.9 µg/mL (≈ 40.9 µM) | – | – | – | – | – |
| NS(=O)(=O)c1ccc(N2C(=O)CSC2c2ccccc2F)cc1 (stereo not given) | 44.4 nM | 38.6 µg/mL (≈ 110 µM) | 25.9 µg/mL (≈ 73.4 µM) | 34.7 µg/mL (≈ 98.4 µM) | – | – | – | – | – |
| NS(=O)(=O)c1ccc(N2C(=O)CSC2c2ccc(F)cc2)cc1 (stereo not given) | 37.4 nM | 37.1 µg/mL (≈ 105 µM) | 22.7 µg/mL (≈ 64.4 µM) | 31.4 µg/mL (≈ 89 µM) | – | – | – | – | – |
| NS(=O)(=O)c1ccc(N2C(=O)CSC2c2cccc(F)c2)cc1 (stereo not given) | 53.1 nM | 39.1 µg/mL (≈ 111 µM) | 21.4 µg/mL (≈ 60.6 µM) | 29.8 µg/mL (≈ 84.7 µM) | – | – | – | – | – |
